Experimental findings from ChEMBL document CHEMBL4038333, “Nonacidic Farnesoid X Receptor Modulators” (J Med Chem, 2017) are described below.

Calls of active or inactive are those of the source. The rule behind the calls is not given here.

For data set [1], the target named is Retinoic acid receptor beta (Homo sapiens) (UniProt P10826). Kind of data set: Antagonist activity at GAL4-tagged human RARbeta1 ligand binding domain (177 to 455 residues) expressed in HEK293T cells at 1 uM after 12 to 14 hrs by dual-glo luciferase reporter gene assay. It counts as cell-based. Particulars: HEK-293T. The method in brief: (§1)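 Run as a selectivity screen against each listed receptor (14 nuclear receptors plus TGR5), in both agonist and antagonist modes. Test concentration was 1 µM, with n = 3.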
Chain of Retinoic acid receptor beta (Homo sapiens) (P10826 whole entry, the tested form may be a part): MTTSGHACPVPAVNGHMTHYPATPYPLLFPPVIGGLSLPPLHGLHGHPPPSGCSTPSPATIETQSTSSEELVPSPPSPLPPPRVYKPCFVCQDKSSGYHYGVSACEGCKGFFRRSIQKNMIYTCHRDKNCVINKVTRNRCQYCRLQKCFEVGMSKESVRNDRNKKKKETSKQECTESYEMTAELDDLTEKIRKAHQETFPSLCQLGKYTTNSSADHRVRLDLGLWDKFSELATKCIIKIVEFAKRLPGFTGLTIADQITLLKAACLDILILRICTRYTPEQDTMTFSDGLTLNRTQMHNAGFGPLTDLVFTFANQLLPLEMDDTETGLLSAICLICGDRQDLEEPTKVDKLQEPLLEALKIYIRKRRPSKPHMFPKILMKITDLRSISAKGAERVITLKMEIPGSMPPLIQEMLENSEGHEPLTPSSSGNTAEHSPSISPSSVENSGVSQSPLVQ

The test system of data set [2] is HeLa. Kind of data set: Selectivity ratio for human FXR expressed in human HeLa cells co-expressing BSEP over GAL4-tagged human PPARdelta ligand binding domain expressed in HEK293T cells. In kind it is cell-based.
Data set [3] in a line: Metabolic stability in human HepG2 cells assessed as compound remaining after 24 hrs by HPLC analysis. In kind it is ADME, cell-based. Particulars: read-out: Stability.
Data set [4] concerns the target Peroxisome proliferator-activated receptor gamma (Homo sapiens) (UniProt P37231). Kind of data set: Antagonist activity at GAL4-tagged human PPARgamma ligand binding domain expressed in HEK293T cells at 1 uM after 12 to 14 hrs by dual-glo luciferase reporter gene assay. In kind it is cell-based. Particulars: HEK-293T. The method in brief:
as §1
(In a reporter assay the amount or activity of a reporter protein is the signal.)

In data set [5] the target is Oxysterols receptor LXR-beta (Homo sapiens) (UniProt P55055). Kind of data set: Antagonist activity at GAL4-tagged human LXRbeta ligand binding domain expressed in HEK293T cells at 1 uM after 12 to 14 hrs by dual-glo luciferase reporter gene assay. In kind it is cell-based. The settings on record: HEK-293T. The method in brief:
as §1

In data set [6] the target is Retinoic acid receptor alpha (Homo sapiens) (UniProt P10276). Kind of data set: Transactivation of GAL4-tagged human RARalpha1 ligand binding domain (177 to 462 residues) expressed in HEK293T cells at 1 uM after 12 to 14 hrs by dual-glo luciferase reporter gene assay. It counts as cell-based. The settings on record: HEK-293T. A digest of the protocol:
as §1

Data set [7] relates to HeLa. Kind of data set: Selectivity ratio for human FXR expressed in human HeLa cells co-expressing BSEP over GAL4-tagged human RXRalpha ligand binding domain (225 to 462 residues) expressed in HEK293T cells. It counts as cell-based.
Data set [8] concerns the target T1, Bile acid receptor (Homo sapiens) (UniProt Q96RI1).
T1 sequence (whole entry): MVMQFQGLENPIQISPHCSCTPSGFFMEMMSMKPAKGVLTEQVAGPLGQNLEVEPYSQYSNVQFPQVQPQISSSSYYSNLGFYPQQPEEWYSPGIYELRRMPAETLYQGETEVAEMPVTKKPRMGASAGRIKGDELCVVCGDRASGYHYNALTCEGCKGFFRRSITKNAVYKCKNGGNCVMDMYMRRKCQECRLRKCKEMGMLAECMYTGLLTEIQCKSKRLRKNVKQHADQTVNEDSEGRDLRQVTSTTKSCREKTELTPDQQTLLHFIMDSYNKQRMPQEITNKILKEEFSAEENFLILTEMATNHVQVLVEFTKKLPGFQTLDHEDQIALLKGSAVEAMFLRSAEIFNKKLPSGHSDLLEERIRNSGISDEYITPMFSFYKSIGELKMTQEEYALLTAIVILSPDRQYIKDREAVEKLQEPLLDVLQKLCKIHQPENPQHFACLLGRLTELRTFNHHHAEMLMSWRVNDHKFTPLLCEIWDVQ
Kind of data set: Modulation of FXR in human HepG2 cells assessed as induction of OSTalpha mRNA expression at 10 nM by qRT-PCR analysis. It counts as cell-based. A digest of the protocol: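 HepG2 hepatocarcinoma cells were incubated with the compound at 10 nM. FXR target-gene mRNA was quantified by qRT-PCR (n = 3), with significance at p < 0.05, 0.01 and 0.001.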
A general note: Real-time PCR tracks product formation cycle by cycle.

The subject of data set [9] is HeLa. Kind of data set: Selectivity ratio for human FXR expressed in human HeLa cells co-expressing BSEP over GAL4-tagged human PPARgamma ligand binding domain expressed in HEK293T cells. In kind it is cell-based.
For data set [10], the system named is HeLa. Kind of data set: Selectivity ratio for human FXR expressed in human HeLa cells co-expressing BSEP over GAL4-tagged human VDR isoform 1 ligand binding domain (119 to 427 residues) expressed in HEK293T cells. It counts as cell-based.

Chain of Oxysterols receptor LXR-beta (Homo sapiens) (P55055 whole entry, the tested form may be a part): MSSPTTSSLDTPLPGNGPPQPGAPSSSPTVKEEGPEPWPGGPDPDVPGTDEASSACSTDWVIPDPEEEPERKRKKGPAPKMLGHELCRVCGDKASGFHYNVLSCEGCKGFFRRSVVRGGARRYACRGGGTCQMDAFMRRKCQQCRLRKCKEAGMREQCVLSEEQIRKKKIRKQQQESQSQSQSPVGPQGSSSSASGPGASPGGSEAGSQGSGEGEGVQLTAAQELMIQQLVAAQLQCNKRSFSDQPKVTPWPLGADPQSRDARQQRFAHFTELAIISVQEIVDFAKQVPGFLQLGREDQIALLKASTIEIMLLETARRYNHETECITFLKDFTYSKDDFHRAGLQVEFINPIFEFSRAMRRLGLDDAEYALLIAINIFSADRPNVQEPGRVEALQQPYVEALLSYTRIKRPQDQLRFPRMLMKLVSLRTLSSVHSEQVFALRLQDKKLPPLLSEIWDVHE
Chain of Peroxisome proliferator-activated receptor gamma (Homo sapiens) (P37231 whole entry, the tested form may be a part): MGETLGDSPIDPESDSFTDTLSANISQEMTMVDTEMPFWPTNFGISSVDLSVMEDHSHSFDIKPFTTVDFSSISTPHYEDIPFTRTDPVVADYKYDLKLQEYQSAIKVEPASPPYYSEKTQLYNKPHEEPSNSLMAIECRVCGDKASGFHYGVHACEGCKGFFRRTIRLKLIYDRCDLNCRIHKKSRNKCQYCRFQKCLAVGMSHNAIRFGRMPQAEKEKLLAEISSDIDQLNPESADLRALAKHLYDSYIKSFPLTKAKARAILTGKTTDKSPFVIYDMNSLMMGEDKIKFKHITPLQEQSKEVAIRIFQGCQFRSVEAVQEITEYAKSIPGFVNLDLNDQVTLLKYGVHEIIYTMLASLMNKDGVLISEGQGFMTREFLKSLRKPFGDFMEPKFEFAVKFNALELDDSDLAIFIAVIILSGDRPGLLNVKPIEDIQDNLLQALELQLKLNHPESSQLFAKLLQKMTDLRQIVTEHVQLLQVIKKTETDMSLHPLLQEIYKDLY
Chain of Retinoic acid receptor alpha (Homo sapiens) (P10276 whole entry, the tested form may be a part): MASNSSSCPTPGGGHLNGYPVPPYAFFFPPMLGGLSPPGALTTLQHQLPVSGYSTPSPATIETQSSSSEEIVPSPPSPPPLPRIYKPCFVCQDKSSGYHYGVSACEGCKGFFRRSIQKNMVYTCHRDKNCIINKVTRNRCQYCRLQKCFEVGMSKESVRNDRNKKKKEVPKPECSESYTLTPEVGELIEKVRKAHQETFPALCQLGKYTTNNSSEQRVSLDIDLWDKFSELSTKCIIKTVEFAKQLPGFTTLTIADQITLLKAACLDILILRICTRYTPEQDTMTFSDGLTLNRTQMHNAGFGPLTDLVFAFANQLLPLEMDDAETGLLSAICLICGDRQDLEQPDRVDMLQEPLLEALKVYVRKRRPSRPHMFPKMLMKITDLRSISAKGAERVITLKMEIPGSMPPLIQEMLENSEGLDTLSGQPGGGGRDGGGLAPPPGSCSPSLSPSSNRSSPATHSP

Consider `COc1ccc(CNc2c(-c3cc(Cl)ccn3)nc3ccc(Cl)cn23)cc1`, for which the inhibition entry in [1], in [4] and in data set [5] was “inactive” in each case. The Selectivity ratio in data set [2], in [7], in [9] and in data set [10] was 3000 throughout. In addition, the remaining at 24 h in data set [3] came to 12%. In addition, the result in [6] was inactive. Also, in data set [8], the result was Active.
